SUMO1-SIM PPI = alters human SUMO1 binding to SIM partners | P63165 | SUMO1 binding to a labelled peptide, TR-FRET, 1 h | inhibition, % at 20 µM | hit rate 0.33% among 360,000 | AID 602429; in the data active = inhibition above about 37%
Target sequence (P63165 whole entry, looked up): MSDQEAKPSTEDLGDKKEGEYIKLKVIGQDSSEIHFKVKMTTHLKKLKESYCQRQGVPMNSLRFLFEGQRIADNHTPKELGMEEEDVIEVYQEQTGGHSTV
Scp-1 inhibitor = inhibitors of human Scp-1 phosphatase; inhibition, % at 20 µM; Q9GZU7; Recombinant Scp1, phosphopeptide, malachite green phosphate absorbance; hit rate 0.88% among 340,000; AID 493091;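 active = inhibition above about 50% at 20 µM, limit read from the data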;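 note: plate controls were DMSO wells with enzyme for no effect and wells lacking enzyme for full effect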
Target sequence (Q9GZU7 76-261 limits assumed): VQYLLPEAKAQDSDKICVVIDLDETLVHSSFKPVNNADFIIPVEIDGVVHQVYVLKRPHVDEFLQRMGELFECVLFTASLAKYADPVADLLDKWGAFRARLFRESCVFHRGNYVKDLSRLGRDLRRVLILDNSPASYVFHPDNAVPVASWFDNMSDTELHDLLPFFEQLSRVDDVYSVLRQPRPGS
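assay system = SCP-1 phosphatase catalytic domain, residues 76-261 | buffer or medium = 50 mM Tris acetate pH 5.5, 0.005% Tween-20, 10 mM MgCl2 | incubation = enzyme reaction 45 min at room temperature, colour 5 min, stabilisation 30 min | signal = Phosphate-binding colour reagent, absorbance read at 630 nm | measure = % inhibition at 20 µM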
DNMT1 block = inhibitors of human DNMT1; P26358; DNMT1 molecular beacon, Hinp1I cleavage, fluorescence; inhibition (reported as % activation of signal), % at 10 µM; hit rate 0.83% among 360,000; in the data active = inhibition above about 50%
STEP block = blocks human striatal-enriched tyrosine phosphatase. recombinant STEP, OMFP fluorogenic substrate, fluorescence. inhibition, % at 20 µM. hit rate 0.25% among 360,000. AID 588621;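 active = inhibition at 20 µM, scaled per plate between control wells, above about 37%, limit read from the data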;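 note: 0% = DMSO with enzyme and substrate and 100% = substrate only without enzyme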
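Material: STEP (striatal-enriched tyrosine phosphatase) enzyme, cell-free | Medium: 50 mM Bis-Tris pH 6.0 with 2.5 mM DTT and 0.005% Tween 20 | Read-out: Percent inhibition scaled to no-enzyme and uninhibited-enzyme controls, plate-pattern corrected | Signal: Fluorescence read at 480 nm ex / 540 nm em | Times: 20 min reaction, room temperature, in the dark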
CFTR F508del cor = correctors of CFTR F508del function in bronchial epithelial cells; hit rate 0.36% among 350,000; activity (quench increase), % at 7.58 µM; CFBE cells, YFP halide quenching; stimulated with forskolin plus potentiator P3; % fluorescence drop versus neutral controls; AID 720511;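 active = mean added fluorescence quench of at least 8% versus neutral control, with both replicates also reaching 8%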;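 note: cells transiently co-express mutant CFTR-F508del with the halide-sensitive YFP; corrector assay measuring rescue of mutant channel to the surface after 24 h compound exposure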
LMPTP inh = blocks human LMPTP phosphatase; recombinant LMPTP-A, OMFP fluorogenic substrate, fluorescence intensity; hit rate 0.22% among 360,000; inhibition, % at 20 µM; AID 651560; P24666;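 active = compounds that cut the enzyme signal by at least half of the control window in the single-dose screen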;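 note: plate controls were DMSO wells with enzyme plus substrate for no effect and substrate without enzyme for full effect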
Target sequence (P24666 whole entry, looked up): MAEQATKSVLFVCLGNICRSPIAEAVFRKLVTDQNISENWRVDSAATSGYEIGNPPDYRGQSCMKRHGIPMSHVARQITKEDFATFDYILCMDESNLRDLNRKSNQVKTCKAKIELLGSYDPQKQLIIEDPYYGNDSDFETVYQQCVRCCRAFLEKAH
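Test system: LMPTP-A, protein tyrosine phosphatase of low molecular weight; Input: 0.625 nM enzyme; Incubation: 50 min dark incubation at room temperature; Signal: endpoint fluorescence intensity from OMFP dephosphorylation; Read-out basis: % inhibition versus control wells.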
STEP conf = confirmation of human STEP phosphatase inhibitors. recombinant STEP, OMFP fluorogenic substrate, fluorescence. hit rate 32% among 520. inhibition, % at 20 µM. shares compounds with STEP block; call rule not given here;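 note: 0% = enzyme with substrate plus DMSO and 100% = substrate without enzyme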
* hit, by the source's call; nt = no result shown. Shown are actives, neighbours in structure and some others; about 1.6% of the full set was active somewhere.

SMILES	SUMO1-SIM PPI	Scp-1 inhibitor	DNMT1 block	STEP block	CFTR F508del cor	LMPTP inh	STEP conf
COc1ccc(-c2csc3nc(-c4cccnc4)nc(N4CCC(C(N)=O)CC4)c23)cc1OC	-9	0	-20	50*	nt	1	29
COc1cc(Cl)ccc1NC(=S)N(CCCN1CCOCC1)Cc1cn(C)c2ccccc12	3	-6	-9	91*	nt	-1	49*
Cn1c(SCC(=O)NCc2ccco2)nnc1-c1ccccc1	4	-3	1	1	nt	0	nt
CCC(=O)N1CC(=O)N2[C@H](CO)[C@H](c3ccc(-c4ccccc4F)cc3)[C@H]2C1	nt	nt	nt	nt	-2	nt	nt
COc1cc(C(=S)N2CCCCC2)ccc1O	6	0	8	98*	nt	0	75*
COc1ccc(NC(=O)Nc2ccc3c(c2)C(=O)N([C@H](C)CO)C[C@H](C)[C@H](CN(C)C(=O)Nc2c(C)noc2C)OCCCC[C@H](C)O3)cc1	nt	nt	nt	nt	0	nt	nt
C[C@@H]1CN([C@H](C)CO)C(=O)c2cccc(NS(=O)(=O)c3ccc(F)cc3)c2O[C@H]1CN(C)C	nt	nt	nt	nt	-2	nt	nt
CCCC1Nc2ccc(C(=O)O)cc2C2C=CCC12 (stereo not drawn)	26	6	32	4	nt	1	nt
Cc1ccc(NC(=S)N(CCN(C)C)Cc2cccs2)c(C)c1	0	-9	1	72*	-1	-2	42*
COc1ccc(NC(=S)NCCN2CCC(C)CC2)cc1Cl	-1	-4	-43	90*	-1	-1	79*
CCOc1ccc(N=Nc2ccc(O)c3ncccc23)cc1	-18	-10	4	1	7	4	nt
CC(C)NC(=O)N(C)C[C@H]1Oc2ccc(NS(=O)(=O)c3ccc(Cl)cc3)cc2C(=O)N([C@@H](C)CO)C[C@H]1C	nt	nt	nt	nt	-3	nt	nt
O=C(Nc1ccccc1-c1nc2ccccc2s1)C1=COCCO1	-2	26	13	58*	nt	51*	16
COC(=O)C[C@H]1C[C@H]2c3cc(NC(=O)Nc4ccccc4)ccc3O[C@H]2[C@@H](CO)O1	nt	nt	nt	nt	-2	nt	nt
CN(C)c1ccc2c(O)cc(=O)n(C)c2c1	-1	-11	-11	4	nt	4	nt
Cc1ccc(NC(=O)C(c2ccccc2)N2CCN(CC(=O)N3CCOCC3)CC2)cc1Cl (stereo not drawn)	0	48	23	46*	-1	7	-10
O=C(C[C@@H]1CC[C@@H]2[C@H](COC[C@H](O)CN2C(=O)c2ccc3c(c2)OCO3)O1)NC1Cc2ccccc2C1	nt	nt	nt	nt	-2	nt	nt
Cc1ccc(-c2ccc3c(c2)O[C@@H](CN(C)C(=O)CN(C)C)[C@@H](C)CN([C@@H](C)CO)S3(=O)=O)cc1	nt	nt	nt	nt	-1	nt	nt
O=C(C[C@@H]1C=C[C@H](NC(=O)c2ccccn2)[C@H](CO)O1)NCc1cccc(F)c1	nt	nt	nt	nt	3	nt	nt
Cc1csc(=O)n1CCC(=O)OCC(=O)NNC(=O)c1ccc(Cl)cc1	3	4	-4	49*	-4	0	2
C[C@H](CO)N1C[C@H](C)[C@H](CN(C)Cc2ccc(C(=O)Nc3ccccc3N)cc2)Oc2ccc(NS(=O)(=O)c3ccccc3)cc2C1=O	nt	nt	nt	nt	0	nt	nt
O=C(C[C@H]1CC[C@@H]2[C@H](COC[C@@H](O)CN2C(=O)c2cnccn2)O1)NCc1ccc(Cl)cc1	nt	nt	nt	nt	0	nt	nt
NC(=O)C1(N2CCCCC2)CCN(C(=S)Nc2ccc(S(N)(=O)=O)cc2)CC1	-2	-4	-3	92*	2	-1	63*
NC(=NCc1ccc2c(c1)OCO2)NC(=O)c1ccccc1	12	15	-8	70*	0	22	35*
CCOc1ccc(/C=N/NC(=O)c2[nH]c3ccc(C)cc3c2C)cc1	23	-5	-7	80*	2	30	6
SMILES	SUMO1-SIM PPI	Scp-1 inhibitor	DNMT1 block	STEP block	CFTR F508del cor	LMPTP inh	STEP conf
COc1cccc(-c2ccc([C@H]3[C@H](CO)N4C(=O)CN(C(=O)C5CCCCC5)C[C@@H]34)cc2)c1	nt	nt	nt	nt	-2	nt	nt
CCCCNC(=O)c1cccc(C(=O)NCCCC)c1	3	-8	1	96*	nt	-1	5
COc1ccc(-c2ccc3c(c2)[C@@H]2[C@@H](CCN2S(=O)(=O)c2ccc(OC)cc2)[C@H](CO)N3)cc1	nt	nt	nt	nt	4	nt	nt
COc1ccc(Cl)cc1NC(=S)N(CCCN1CCOCC1)Cc1cn(C)c2ccccc12	3	-2	-9	94*	nt	-4	48*
O=C(Nc1cccc(Cl)c1)Nc1ccc2c(c1)C(=O)OC2	-2	-5	15	112*	2	0	11
CCCN1C[C@@H](C)[C@H](OC)CN(C)C(=O)c2ccc(NC(=O)C3CCC3)cc2OC[C@@H]1C	nt	nt	nt	nt	0	nt	nt
COc1ccc(C2c3ccc4ccccc4c3Oc3ncn(CCO)c(=N)c32)cc1OC (stereo not drawn)	-16	-8	-1	0	nt	2	nt
N#Cc1ccc(C(=O)N2CCC3CC2c2cc(-c4ccccc4)ccc23)cc1 (stereo not drawn)	8	-8	1	70*	-2	2	21
O=C(CN1CCOCC1)NCC[C@H]1CC[C@@H](NC(=O)c2ccccc2F)[C@@H](CO)O1	nt	nt	nt	nt	-3	nt	nt
COc1ccccc1NS(=O)(=O)c1cc(NC(=O)c2sccc2C)ccc1N1CCCC1	3	-7	-7	98*	nt	4	93*
Cc1cccc(OCC(=O)Nc2ccccc2N2CCN(C)CC2)c1	-3	-4	-1	-2	-2	-1	nt
COc1ccccc1NS(=O)(=O)c1cc(NC(=S)NCCN2CCOCC2)ccc1N1CCOCC1	3	-5	0	91*	nt	0	69*
O=C1CC(N2CCN(c3nc4ccccc4s3)CC2)C(=O)N1Cc1cccs1 (stereo not drawn)	1	-3	-4	-2	nt	0	nt
Cc1ccccc1C(=O)NCCCCc1ccccc1	1	-8	3	46*	nt	1	7
CCCN(CC(=O)Nc1ccccc1OC)C(=O)Cc1ccc2c(c1)CCC2	0	-5	-3	71*	nt	0	46*
Cc1ccc(C(=O)Nc2ccc(Nc3ccccc3)cc2)cc1C	1	-24	-25	1	nt	3	nt
NS(=O)(=O)c1ccc(NC(=S)N2CCN(Cc3ccc4c(c3)OCO4)CC2)cc1	-1	-24	-1	92*	5	-1	25

Screening results (PubChem)
